Data: ChEMBL document CHEMBL1139837, “Synthesis and transfection efficiencies of new lipophilic polyamines” (J Med Chem, 2007)
Active and inactive are the calls of the source.

Assays:
CHO-K1 [1] = test: Transfection efficiency in eGFP encoding DNA transfected CHOK1 cells after 24 hrs at 5 ug/mL; type: functional, Cricetulus griseus
In short: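 Subconfluent (~50%) CHO-K1 cells were exposed 4 h at 37 °C in F12K to 1 µg/mL eGFP plasmid complexed with lipid (0.5, 2.5 or 5 µg/mL). Medium was then replaced with growth medium for 24 h. Trypsinized cells were scored by FACS. The gate was set above the no-plasmid/no-lipid threshold (5.5), giving % GFP-positive cells; mean ± SD.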

CHO-K1 [2] = test: Increase in uptake of DNA in CHOK1 cells after 4 hrs; type: functional, cell-based; conditions: Cricetulus griseus
In short: (§1)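 Confluent CHO-K1 cells, rinsed, were incubated 4 h at 37 °C in serum-free F12K with 1 µg/mL Alexa Fluor-488-labeled DNA complexed with cationic lipid at 0.5, 2.5 or 5 µg/mL. Cells were washed with PBS, trypsinized, washed with ice-cold PBS/1% BSA to remove surface signal, then assayed by flow cytometry for internalized fluorescence. Gated percent positive cells were set against DNA-only cells; mean ± SD.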

CHO [3] = test: Survival of CHO cells after 48 hrs upto 6.4 uM; type: functional, Cricetulus griseus
In short: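 CHO cells grown at 37 °C, 5% CO2, in RPMI with 10% fetal calf serum, 2 mM glutamine, penicillin/streptomycin and 2 mM aminoguanidine. Viability was checked by trypan blue before each run. Cells were plated at 2e3 cells/mL in 96-well plates and dosed after overnight incubation. DMSO was kept below 40 µM. Growth after 48 h was read as MTT formazan absorbance at 540 nm.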

CHO-K1 [4] = test: Increase in uptake of DNA in CHOK1 cells after 4 hrs at 5 ug/mL; type: functional, cell-based; conditions: Cricetulus griseus; in short: as §1
[5] = Inhibition of [14C]spermine uptake into polyamine transporter in CHOK1 cells; type: cell-based; conditions: Cricetulus griseus, CHO-K1
In short: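 Subconfluent CHO-K1 cells were rinsed three times in F12K and dosed with varying compound concentrations. They were incubated 20 min with 1 µM [14C]spermine (31 Ci/mol) in serum-free medium, rinsed (including 1 mM spermine washes), and lysed in 0.5 M NaOH for 1 h at 37 °C. Lysates were neutralized and scintillation-counted to give an IC50.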

CHO [6] = test: Cytotoxicity against CHO cells after 24 hrs at 0.5 uM; type: cell-based, Cricetulus griseus; conditions: chinese hamster

SMILES | Activity (CHO-K1 [1]) [%] | Activity (CHO-K1 [2]) | Survival (CHO [3]) | Activity (CHO-K1 [4]) | IC50 [5] [µM] | Activity (CHO [6]) [%]
CCCCCCCC/C=C/CCCCCCCCOc1ccc(CNCCCCCCCCN)cc1OCCCCCCCC/C=C/CCCCCCCC | 23 | Dose-dependent effect | >=90% |  |  | 
CCCCCCCC/C=C/CCCCCCCCOc1ccc(C(=O)NCCCCNCCCCN)cc1OCCCCCCCC/C=C/CCCCCCCC | 40 | Dose-dependent effect | >=90% |  |  | 
CCCCCCCC/C=C/CCCCCCCCOc1ccc(CNCCCCN)cc1OCCCCCCCC/C=C/CCCCCCCC | 38 | Dose-dependent effect | >=90% | Active |  | 
CCCCCCCC/C=C/CCCCCCCCOc1ccc(CNCCOCCOCCN)cc1OCCCCCCCC/C=C/CCCCCCCC | 25 | Dose-dependent effect | >=90% |  |  | 
CCCCCCCC/C=C/CCCCCCCCOc1ccc(CNCCCCNCCCCNCCCCN)cc1OCCCCCCCC/C=C/CCCCCCCC | 67 | Dose-dependent effect | >=90% | Active | 10 | 
CCCCCCCC/C=C/CCCCCCCCOc1ccc(CNCCCCNCCCCN)cc1OCCCCCCCC/C=C/CCCCCCCC | 49 | Dose-dependent effect | >=90% | Active |  | 
CCCCCCCC/C=C/CCCCCCCCOc1ccc(C(=O)NCCCCNCCCCNCCCCN)cc1OCCCCCCCC/C=C/CCCCCCCC |  | Dose-dependent effect |  |  |  | 95
